Columns and labels:
[1] = Ratio of IC50 value determined in CHO-MG cell lines to the IC50 value determined in CHO cell lines was evaluated
CHO-MG (Chinese hamster) = test: Cytotoxicity in CHO-MG cell lines; details: Cricetulus griseus
[2] = Ratio of IC50 value determined in L1210 cell lines to the IC50 value determined in DFMO treated L1210 cell lines was evaluated; assay type: functional
CHO (Chinese hamster) = test: Cytotoxicity in CHO cell lines; details: Cricetulus griseus
L1210 [3] = test: Cytotoxicity in L1210 cell lines; assay type: functional, cell-based; details: Mus musculus
In short: (§1)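 L1210 murine leukemia cells, early to mid log phase, in RPMI with 10% FCS, glutamine, antibiotics and 2 mM aminoguanidine at 37 °C, 5% CO2. Cells were seeded at 5 × 10^4 cells/mL with drug added at seeding. For line 3, DFMO at 5 mM was present in the medium from drug addition. After 48 h of exposure, growth was read as MTT formazan absorbance at 540 nm.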

L1210 [4] = test: Cytotoxicity in DFMO treated L1210 cell lines; assay type: functional, cell-based; details: Mus musculus
In short: as §1

Compound	Ratio [1]	IC50 (CHO-MG (Chinese hamster)) [µM]	Ratio [2]	IC50 (CHO (Chinese hamster)) [µM]	IC50 (L1210 [3]) [µM]	IC50 (L1210 [4]) [µM]
Cl.NC1CCC(NCCCCNCc2c3ccccc3cc3ccccc23)CC1 (stereo unspecified)	7	17.4	1.4	2.5	1	0.7
Cl.Cl.NCCCCNCc1c2ccccc2cc2ccccc12	–	7.6	0.7	7.7	–	–
Cl.NCC(O)CNCCCCNCc1c2ccccc2cc2ccccc12 (stereo unspecified)	1	9.5	0.7	9.1	1.5	2.3
Cl.Cl.NCCOCCOCCNCc1c2ccccc2cc2ccccc12	1.3	15.9	0.7	12.6	11.3	17
Cl.NCCCCNCCCCNCc1c2ccccc2cc2ccccc12	–	66.7	2	0.45	–	–
Cl.Cl.NCCCCCCCCNCc1c2ccccc2cc2ccccc12	1	4.9	0.7	4.9	3	4.6
Cl.NCCCCNCCCCNCc1ccc2ccc3cccc4ccc1c2c34	–	15.5	1.1	0.46	–	0.36
Cl.NCCCCNCCCCNCc1ccccc1	–	–	0.1	–	–	421
Cl.NCCCCNCCCCNCc1cccc2ccccc12	–	> 100	1.1	0.6	–	–
Cl.NCCCNCCCCNCc1c2ccccc2cc2ccccc12	24	9.5	2	0.4	–	–
CCCCNCc1c2ccccc2cc2ccccc12.Cl	–	11.2	0.7	10.5	–	–

Reference: ChEMBL document CHEMBL1145903, “Defining the molecular requirements for the selective delivery of polyamine conjugates into cells containing active polyamine transporters” (J Med Chem, 2003)
